Measurements from ChEMBL document CHEMBL3992538, “Hybrids of thienopyrimidinones and thiouracils as anti-tubercular agents: SAR and docking studies” (Eur J Med Chem, 2017).
≈ marks a conversion by molar mass, not a printed value.

How the values were obtained:
[1] = Selectivity index, ratio of GI50 for human HeLa cells to MIC for active stage of Mycobacterium tuberculosis H37Ra ATCC 25177 infected in human THP1 cells; assay type: toxicity, cell-based; settings: read-out: Selectivity Index
How it was run: (§1)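 Selectivity index is the cytotoxic GI50 against the named human cell line divided by the antimycobacterial value. Activity counted as specific when SI >10.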

[2] = Selectivity index, ratio of GI50 for human PANC1 cells to MIC for dormant stage of Mycobacterium tuberculosis H37Ra ATCC 25177 infected in human THP1 cells; assay type: toxicity, cell-based; settings: PANC-1 cells, read-out: Selectivity Index; how it was run: as §1
[3] = Selectivity index, ratio of GI50 for human PANC1 cells to MIC for active stage of Mycobacterium tuberculosis H37Ra ATCC 25177 infected in human THP1 cells; assay type: toxicity, cell-based; settings: PANC-1 cells, read-out: Selectivity Index; how it was run: as §1
[4] = Selectivity index, ratio of GI50 for human A549 cells to MIC for dormant stage of Mycobacterium tuberculosis H37Ra ATCC 25177 infected in human THP1 cells; assay type: toxicity, cell-based; settings: read-out: Selectivity Index; how it was run: as §1
[5] = tested on: Mycobacterium tuberculosis; test: Antitubercular activity against dormant stage of Mycobacterium tuberculosis H37Ra ATCC 25177 after 12 days by XTT reduction menadione assay; assay type: functional; settings: H37Ra ATCC 25177, 288 h
How it was run: (§2)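 M. tuberculosis H37Ra (ATCC 25177), grown to log phase (OD 1.0) in M. pheli medium from -70°C stock, subcultured once before inoculation. Incubation 8 days (active) or 12 days (dormant). XRMA read-out as absorbance at 470 nm.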

[6] = Selectivity index, ratio of GI50 for human HeLa cells to MIC for dormant stage of Mycobacterium tuberculosis H37Ra ATCC 25177; assay type: toxicity, cell-based; settings: read-out: Selectivity Index; how it was run: as §1
[7] = Selectivity index, ratio of GI50 for human PANC1 cells to MIC for active stage of Mycobacterium tuberculosis H37Ra ATCC 25177; assay type: toxicity; settings: PANC-1 cells, read-out: Selectivity Index; how it was run: as §1
[8] = tested on: Mycobacterium tuberculosis; test: Antitubercular activity against active stage of Mycobacterium tuberculosis H37Ra ATCC 25177 infected in human THP1 cells after 8 days by nitrate reductase assay; assay type: functional; settings: H37Ra ATCC 25177, 192 h
How it was run: (§3)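 Ex vivo test of H37Ra in THP-1 cells by nitrate reductase assay, absorbance read at 540 nm. Active stage incubated 8 days and dormant stage 12 days. H37Ra (ATCC 25177) grown in M. pheli medium to OD 1.0 and subcultured once from -70°C stock.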

[9] = Cytotoxicity against human HeLa cells assessed as growth inhibition by MTT assay; assay type: cell-based
How it was run: (§4)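 MTT assay in duplicate on THP-1 leukaemia, A549 lung adenocarcinoma, PANC-1 pancreatic adenocarcinoma and HeLa cervical carcinoma cells, all obtained from ECCC.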

[10] = Cytotoxicity against human THP1 cells assessed as growth inhibition by MTT assay; assay type: cell-based; settings: THP-1 cells; how it was run: as §4
[11] = Selectivity index, ratio of GI50 for human A549 cells to MIC for dormant stage of Mycobacterium tuberculosis H37Ra ATCC 25177; assay type: toxicity; settings: read-out: Selectivity Index; how it was run: as §1
[12] = Cytotoxicity against human PANC1 cells assessed as growth inhibition by MTT assay; assay type: cell-based; settings: PANC-1 cells; how it was run: as §4
[13] = Selectivity index, ratio of GI50 for human PANC1 cells to MIC for dormant stage of Mycobacterium tuberculosis H37Ra ATCC 25177; assay type: toxicity; settings: PANC-1 cells, read-out: Selectivity Index; how it was run: as §1
[14] = Selectivity index, ratio of GI50 for human A549 cells to MIC for active stage of Mycobacterium tuberculosis H37Ra ATCC 25177; assay type: toxicity; settings: read-out: Selectivity Index; how it was run: as §1
[15] = tested on: Mycobacterium tuberculosis; test: Antitubercular activity against dormant stage of Mycobacterium tuberculosis H37Ra ATCC 25177 infected in human THP1 cells after 12 days by nitrate reductase assay; assay type: functional; settings: H37Ra ATCC 25177, 288 h; how it was run: as §3
[16] = tested on: Mycobacterium tuberculosis; test: Antitubercular activity against active stage of Mycobacterium tuberculosis H37Ra ATCC 25177 after 8 days by XTT reduction menadione assay; assay type: functional; settings: H37Ra ATCC 25177, 192 h; how it was run: as §2
[17] = Selectivity index, ratio of GI50 for human HeLa cells to MIC for dormant stage of Mycobacterium tuberculosis H37Ra ATCC 25177 infected in human THP1 cells; assay type: toxicity, cell-based; settings: read-out: Selectivity Index; how it was run: as §1
[18] = Cytotoxicity against human A549 cells assessed as growth inhibition by MTT assay; assay type: cell-based; how it was run: as §4
[19] = Selectivity index, ratio of GI50 for human A549 cells to MIC for active stage of Mycobacterium tuberculosis H37Ra ATCC 25177 infected in human THP1 cells; assay type: toxicity, cell-based; settings: read-out: Selectivity Index; how it was run: as §1
[20] = Selectivity index, ratio of GI50 for human HeLa cells to MIC for active stage of Mycobacterium tuberculosis H37Ra ATCC 25177; assay type: toxicity, cell-based; settings: read-out: Selectivity Index; how it was run: as §1

Compound | selectivity ratio [1] | selectivity ratio [2] | selectivity ratio [3] | selectivity ratio [4] | MIC [5] [µg/mL] | selectivity ratio [6] | selectivity ratio [7] | MIC [8] [µg/mL] | GI50 [9] [µg/mL] | GI50 [10] [µg/mL] | selectivity ratio [11] | GI50 [12] [µg/mL] | selectivity ratio [13] | selectivity ratio [14] | MIC [15] [µg/mL] | MIC [16] [µg/mL] | selectivity ratio [17] | GI50 [18] [µg/mL] | selectivity ratio [19] | selectivity ratio [20]
COc1cc(-c2[nH]c(=S)[nH]c(=O)c2C#N)cc(OC)c1OC | 2 | > 9 | > 3 | > 9 | 17.3 (≈ 54.2 µM) | 4 | > 3 | > 30 | 63.7 (≈ 199 µM) | > 100 | > 6 | > 100 | > 6 | > 3 | 11.3 (≈ 35.4 µM) | > 30 | 6 | > 100 | > 3 | 2
COc1cc(-c2nc(SCCCn3cnc4sc5c(c4c3=O)CCCC5)n(S(=O)(=O)c3ccc(C)cc3)c(=O)c2C#N)cc(OC)c1OC | 2 | > 3 | > 3 | > 3 | > 30 | 2 | > 3 | > 30 | 64.2 (≈ 89.2 µM) | > 100 | > 3 | > 100 | > 3 | > 3 | > 30 | > 30 | < 2 | > 100 | > 3 | 2
C#CCn1c(SCCCn2cnc3sc4c(c3c2=O)CCCC4)nc(-c2cc(OC)c(OC)c(OC)c2)c(C#N)c1=O | 2 | > 3 | > 3 | > 3 | > 30 | 2 | > 3 | > 30 | 66.3 (≈ 110 µM) | > 100 | > 3 | > 100 | > 3 | > 3 | > 30 | > 30 |  | > 100 | > 3 | 2
Cc1ccc(-c2nc(S)nc(O)c2C#N)cc1 | 2 | > 3 | > 3 | 3 | > 30 | 2 | > 3 | > 30 | 67.6 (≈ 278 µM) | 88.9 (≈ 365 µM) | < 3 | > 100 | > 3 | 3 | > 30 | > 30 | 2 | 86.7 (≈ 356 µM) | < 3 | 2
CC(=O)O[C@H]1C(=O)[C@@]2(C)[C@H]([C@H](OC(=O)c3ccccc3)[C@]3(O)C[C@H](OC(=O)[C@H](O)[C@@H](NC(=O)c4ccccc4)c4ccccc4)C(C)=C1C3(C)C)[C@]1(OC(C)=O)CO[C@@H]1C[C@@H]2O [PACLITAXEL] |  |  |  |  |  |  |  |  |  |  |  | 0.128 (≈ 0.15 µM) |  |  |  |  |  |  |  | 
CO[C@H]1/C=C/O[C@@]2(C)Oc3c(C)c(O)c4c(O)c(c(/C=N/N5CCN(C)CC5)c(O)c4c3C2=O)NC(=O)/C(C)=C\C=C\[C@H](C)[C@H](O)[C@@H](C)[C@@H](O)[C@@H](C)[C@H](OC(C)=O)[C@@H]1C [RIFAMPIN] | 196 |  | 196 |  | 0.48 (≈ 0.583 µM) | 208 | 244 | 0.51 (≈ 0.62 µM) |  | 0.14 (≈ 0.17 µM) | 208 |  | 208 | 244 | 0.75 (≈ 0.911 µM) | 0.41 (≈ 0.498 µM) |  |  | 196 | 244
